# Reference: PubChem BioAssay AID624038 (The Scripps Research Institute Molecular Screening Center, 2012)
# Screen size: about 360,000 compounds; about 1,100 (0.31%) were called active. Shown is part of a subset that was picked to be rich in actives. Unmarked numbers belong to inactive results.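 How the source made its calls: active means activation above the run cutoff, the mean activation of all test compounds plus 3 SD (cut at about 18% in these data); inactive means the rest.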
# Target: Muscarinic acetylcholine receptor M5 (Homo sapiens) (UniProt P08912)
# Sequence (P08912 whole entry, looked up): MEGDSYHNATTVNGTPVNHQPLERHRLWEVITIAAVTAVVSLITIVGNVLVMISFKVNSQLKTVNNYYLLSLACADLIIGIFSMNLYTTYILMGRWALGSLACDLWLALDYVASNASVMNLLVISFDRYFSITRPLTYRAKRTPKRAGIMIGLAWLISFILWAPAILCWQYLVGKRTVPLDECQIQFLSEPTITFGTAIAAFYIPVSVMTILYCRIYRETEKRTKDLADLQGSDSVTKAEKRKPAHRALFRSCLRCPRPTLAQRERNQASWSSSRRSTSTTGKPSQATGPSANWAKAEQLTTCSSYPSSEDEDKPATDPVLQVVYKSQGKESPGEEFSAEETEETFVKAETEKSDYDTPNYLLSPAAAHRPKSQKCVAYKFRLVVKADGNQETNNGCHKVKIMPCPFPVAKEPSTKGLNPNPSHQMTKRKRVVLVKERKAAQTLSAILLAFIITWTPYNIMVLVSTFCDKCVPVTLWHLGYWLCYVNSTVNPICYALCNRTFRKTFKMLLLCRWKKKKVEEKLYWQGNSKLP
# Assay: CHRM5 PAMs potentiating acetylcholine calcium signal – CHO-K1 cells, Fluo-8 calcium fluorescence, primary screen (AID 624038)
# Details: CHO-K1 hM5, Fluo-8 calcium, ACh EC20 PAM; at 3 µM; hits give high values; 0% = ACh EC20, 100% = ACh EC100
# Summary of the method: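 system = human M5 receptor in CHO-K1 cells | reagent = EC20 acetylcholine as agonist stimulus | compound dosing = single-point, 3 µM nominal | incubation = Fluo-8 loading 80 min at 37 °C plus 30 min room temperature | detection = Fluo-8 calcium dye fluorescence, kinetic read | benchmarks = low control EC20 acetylcholine (0%), high control EC100 acetylcholine (100%)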
row,Structure (SMILES),activation
1,Cc1ccc(C(=O)OC2=CC(=O)CC(C)(C)C2)cc1,0.4%
2,Cc1cc(NS(=O)(=O)c2ccc(NC(=O)c3cccc(OC(F)F)c3)cc2)nc(C)n1,1.34%
3,O=C(COc1ccc(Cl)cc1)NCCS(=O)(=O)N1CCN(c2ccc(F)cc2)CC1,-8.06%
4,CCCCNC(=O)OC1CC2CC1[C@H]1CCCCN1C2=O (some centres undefined),0.25%
5,CC(=O)c1c(C)[nH]c(C(=O)NCc2ccc(C)cc2)c1C,11.5%
6,CCN(CC)c1ccc(C2C3CCCCC3(O)CCN2CC(=O)Nc2ccccc2)cc1 (centres undefined),-6.54%
7,CC(C)Oc1ccc(CN2CCC(n3nccc3NC(=O)c3cccnc3)CC2)cc1,0.11%
8,CCN(CC)C(=O)CN(c1cccc(OC)c1)S(=O)(=O)c1ccc(C)cc1,24% (active)
9,CC(=O)NC(c1ccccc1)c1nc(-c2cccc(C(C)C)c2)cs1 (centres undefined),-1.15%
10,CC(=O)N1CCN(CCN=CC2=C(O)CC(C)(C)CC2=O)CC1,-3.36%
11,O=C(/C=C/c1c(F)cccc1Cl)Nc1nn[nH]n1,-6.11%
12,Nc1c(-c2ccc(F)cc2)cnn1C1CCS(=O)(=O)C1 (centres undefined),0.13%
13,Cc1ccc(C2SCC(=O)N2c2ccccc2)cc1 (centres undefined),13.5%
14,CC(=O)Oc1ccc(-c2cccc(C(=O)N3CCCCC3)c2)cc1,-3.42%
15,Cc1cc(-n2cnc(-c3cn(C)nc3C)n2)no1,-0.03%
16,CCSc1nc2sc3c(c2c(=O)n1-c1ccc(C)cc1)CCN(C)C3,-1.06%
17,Cc1ccc2[nH]c(=O)c(CN(C)S(=O)(=O)c3cccc4nonc34)cc2c1,4.24%
18,CC(=O)N1CC[n+]2c(-c3ccc([N+](=O)[O-])cc3)csc21,20% (active)
19,Cc1ccc(S(=O)(=O)NNC(=O)/C=C/c2cccc(F)c2)cc1,-0.46%
20,Nc1ccn(CC(=O)N2CCN(c3ccccn3)CC2)c(=O)n1,19% (active)

row,Structure (SMILES),activation
1,CCOc1ccc(OCc2cccc(C(=O)N(CC)CC)c2)cc1,-1.6%
2,C=CCn1c(=S)[nH]c2scc(-c3ccco3)c2c1=O,-1.04%
3,CCOc1ccc(NC(=O)CCC(=O)NNC(=O)NC2CCCCC2)cc1,21.3% (active)
4,Cc1cccn2c(=O)c3cc(C(=O)NCCN4CCOCC4)c(=N)n(Cc4cccnc4)c3nc12,28.1% (active)
5,Cc1cc(C(=O)OCC(=O)Nc2nccs2)c2ccccc2n1,-1.11%
6,COc1ccc(COC(=O)N/N=C(\C)CC(=O)Nc2ccc(Cl)cc2)cc1,-3.42%
7,COc1cc(Cn2c3ccc(NC(=O)CC(C)c4ccccc4)cc3c(=O)n2C)ccc1F (centres undefined),-5.77%
8,C=CCN1C(=O)C(O)(CC(=O)c2ccc(Cl)cc2)c2ccccc21 (centres undefined),12.2%
9,CC(=O)Nc1ccc(N2C(=O)CCC2=O)cc1C,30.9% (active)
10,COCCNC(=O)c1onc(CSc2cccc(C)c2)c1C(=O)O,-3.85%
11,Oc1c(C(c2ccco2)N2CCC3(CC2)OCCO3)sc2ncnn12 (centres undefined),-1.05%
12,Cc1ccc(C)c(N2CCN(C(=O)CCc3nc(-c4cccc(C(F)(F)F)c4)no3)CC2)c1,-0.63%
13,O=C(NC(=S)N1CCCCC1c1cccnc1)c1ccccc1 (centres undefined),5.16%
14,CCC(=O)c1ccc(OCC(O)CN2CCN(c3cccc(C(F)(F)F)c3)CC2)cc1 (centres undefined),-10.8%
15,Cc1nn(Cc2ccccc2)c(C)c1NS(=O)(=O)c1ccccc1,-9.59%
16,CCCc1ccc(C(=O)[C@@H]2[C@@H](C(C)=O)N3c4ccc(F)cc4C=C[C@@H]3[C@@]23C(=O)Nc2ccccc23)cc1,25.3% (active)
17,CCOc1ccc(C(=O)CCC(=O)Nc2ccncc2)cc1,-11.9%
18,Cc1ncn(C23CC4CC(CC(O)(C4)C2)C3)n1,19.2% (active)
19,C/C(=N\NC(=S)NC(C)C)c1ccc(C(C)(C)C)cc1,8.71%
20,O=C(COC(=O)c1ccco1)Nc1ccc(Cl)cn1,4.61%

row,Structure (SMILES),activation
1,CC(N)C12CC3CC(CC(O)(C3)C1)C2 (centres undefined),-3.44%
2,O=C(NC1CCCCC1)C1CCC(CNS(=O)(=O)c2ccccc2)CC1 (centres undefined),-2.41%
3,COc1cccc(N(CC(=O)NC2CCCCCC2)S(=O)(=O)c2ccccc2)c1,-3.45%
4,Cc1nc2sc(C(c3ccco3)N3CCC4(CC3)OCCO4)c(O)n2n1 (centres undefined),5.68%
5,CCC1CCCCN1CCNC(=O)c1[nH]c(C)c(C(C)=O)c1C (centres undefined),20.7% (active)
6,CC(=O)NC(CC(=O)Nc1nccs1)c1ccccc1 (centres undefined),3.53%
7,COc1ccc(C(C(=O)NCC2CCCO2)N(C(=O)Cn2nnc3ccccc32)c2ccc(NC(C)=O)cc2)cc1OC (centres undefined),5.16%
8,COC(=O)c1ccc(NC(=O)C23CC4CC(C2)CC(n2cnc(Cl)n2)(C4)C3)cc1,3.27%
9,CCOc1ccc(C(=O)NC2CCN(S(=O)(=O)CC)CC2)cc1,11.7%
10,CC1CN(CCCOc2ccccc2-c2ccccc2)CC(C)O1 (centres undefined),0.63%
11,COc1ccccc1-n1c(SCC(=O)O)nc2sc3c(c2c1=O)CCC3,1.79%
12,Cc1cc(C)n(-c2nnc(N3CCN(c4ccccc4)CC3)nn2)n1,-0.36%
13,COc1ccc(OCc2cccc(C(=O)N3CCCC3)c2)cc1,19.1% (active)
14,CC(=O)c1c(C)[nH]c(C(=O)NCCCN2CCCC2)c1C,18.1% (active)
15,COCCCNC(=O)C1CC(=O)N(c2ccc(C)cc2)C1 (centres undefined),-2.16%
16,CCCc1nc(N)nc2c1C(=O)CC(C)(C)C2,3.62%
17,COC(=O)CNC(=O)c1ccccc1F,22.4% (active)
18,Cn1ncc2c(NNC(=O)Cc3cccc4ccccc34)ncnc21,6.42%
19,O=C(NNC(=O)C1CCN(c2ncccn2)CC1)c1ccccc1,26.2% (active)
